{"source": "ChEMBL document CHEMBL3271993", "about": "“Synthesis and some pharmacological properties of five analogs of oxytocin having L-homocysteine in position 6” (J Med Chem, 1976)", "key": {"[1]": {"target": "T1, Oxytocin receptor (Rattus norvegicus) (UniProt P70536)", "T1 sequence (whole entry)": "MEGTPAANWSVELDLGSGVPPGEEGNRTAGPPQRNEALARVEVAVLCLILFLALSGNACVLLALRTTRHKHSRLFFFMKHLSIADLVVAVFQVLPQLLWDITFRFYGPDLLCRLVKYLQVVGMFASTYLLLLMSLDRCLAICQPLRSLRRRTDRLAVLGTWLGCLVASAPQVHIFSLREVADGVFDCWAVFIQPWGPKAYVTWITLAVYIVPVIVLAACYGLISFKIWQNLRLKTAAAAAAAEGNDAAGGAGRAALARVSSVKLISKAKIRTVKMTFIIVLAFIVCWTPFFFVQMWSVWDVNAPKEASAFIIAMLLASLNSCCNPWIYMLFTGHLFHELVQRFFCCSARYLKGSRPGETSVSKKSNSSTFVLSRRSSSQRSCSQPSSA", "test": "Agonist activity at oxytocin receptor in rat uterus", "type": "tissue-based", "method_in_brief": "(§1)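 Purified analogs tested against U.S.P. Agonist activity expressed as units per mg, given as mean potency ± standard error.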"}, "[2]": {"species": "Gallus gallus", "test": "Agonist activity at oxytocin receptor in chicken by avian vasodepressor assay", "method_in_brief": "as §1"}, "[3]": {"target": "T2, Oxytocin receptor (Rattus norvegicus, UniProt P70536)", "T2 sequence (P70536 whole entry)": "T1 sequence (whole entry)", "test": "Antagonist activity at oxytocin receptor in rat uterus assessed as inhibition of synthetic oxytocin-induced response treated 1.5 to 2 mins prior to oxytocin challenge", "type": "tissue-based", "conditions": "read-out: pA2 (converted)", "method_in_brief": "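Antagonist injected 1.5-2 min before synthetic oxytocin, giving any agonist response time to finish. Potency given as pA2 (Schild): the negative log of the average molar antagonist concentration that brings the response to 2x agonist units down to that of x units.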"}, "[4]": {"test": "Antagonist activity at oxytocin receptor in chicken assessed as inhibition of synthetic oxytocin-induced response by avian vasodepressor assay", "parameters": "species or system Gallus gallus", "method_in_brief": "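Inhibitory potency given as pA2 (Schild): the negative log of the average molar antagonist concentration that reduces the response to 2x units of agonist to the level of x units of agonist.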"}}, "note": "Starred links: 1 amine or outer side, 2 acyl side, 3 side chain; linkers in the order of their positions; H or OH if unused. Positions of bridges follow the written chain, without caps; N, C: chain ends. Non-standard residues stand in square brackets, D forms with d. Residues, ends and D or L forms follow the SMILES beside them. hCys = N[C@@H](CCS)C(=O)O; X1 = O=C(CCCS[*:2])[*:1]; X2 = O=C(CS[*:2])[*:1]", "data": [{"smiles": "CC[C@H](C)[C@@H]1NC(=O)[C@H](Cc2ccc(O)cc2)NC(=O)CSSCC[C@@H](C(=O)N2CCC[C@H]2C(=O)N[C@@H](CC(C)C)C(=O)NCC(N)=O)NC(=O)[C@H](CC(N)=O)NC(=O)[C@H](CCC(N)=O)NC1=O", "note": "(YIQN[hCys]PLG-NH2; linker N-5 via X2)", "values": [{"measurement": "Activity", "setting": "[1]", "value": 37, "unit": "U/mg"}, {"measurement": "Activity", "setting": "[2]", "value": 0.3, "unit": "U/mg"}]}, {"smiles": "CC[C@H](C)[C@@H]1NC(=O)[C@H](Cc2ccc(O)cc2)NC(=O)CCCSSCC[C@@H](C(=O)N2CCC[C@H]2C(=O)N[C@@H](CC(C)C)C(=O)NCC(N)=O)NC(=O)[C@H](CC(N)=O)NC(=O)[C@H](CCC(N)=O)NC1=O", "note": "(YIQN[hCys]PLG-NH2; linker N-5 via X1)", "values": [{"measurement": "Activity", "setting": "[1]", "value": 0.3, "unit": "U/mg"}, {"measurement": "Kb", "setting": "[3]", "value": 182, "unit": "nM"}, {"measurement": "pA2", "setting": "[4]", "value": 7.34}]}, {"smiles": "CC[C@H](C)[C@@H]1NC(=O)[C@H](Cc2ccc(O)cc2)NC(=O)[C@@H](N)CSSCC[C@@H](C(=O)N2CCC[C@H]2C(=O)N[C@@H](CC(C)C)C(=O)NCC(N)=O)NC(=O)[C@H](CC(N)=O)NC(=O)[C@H](CCC(N)=O)NC1=O", "values": [{"measurement": "Activity", "setting": "[1]", "value": 12, "unit": "U/mg"}, {"measurement": "Activity", "setting": "[2]", "value": 0.2, "unit": "U/mg"}]}, {"smiles": "CC[C@H](C)[C@@H]1NC(=O)[C@H](Cc2ccc(O)cc2)NC(=O)[C@@H](N)CSSC[C@@H](C(=O)N2CCC[C@H]2C(=O)N[C@@H](CC(C)C)C(=O)NCC(N)=O)NC(=O)[C@H](CC(N)=O)NC(=O)[C@H](CCC(N)=O)NC1=O", "values": [{"measurement": "Activity", "setting": "[1]", "value": 546, "unit": "U/mg"}, {"measurement": "Activity", "setting": "[2]", "value": 507, "unit": "U/mg"}]}, {"smiles": "CC[C@H](C)[C@@H]1NC(=O)[C@H](Cc2ccc(O)cc2)NC(=O)CCSSC[C@H](C(=O)N2CCC[C@H]2C(=O)N[C@@H](CC(C)C)C(=O)NCC(N)=O)NC(=O)[C@H](CC(N)=O)NC(=O)[C@H](CCC(N)=O)NC1=O", "values": [{"measurement": "Activity", "setting": "[1]", "value": 803, "unit": "U/mg"}, {"measurement": "Activity", "setting": "[2]", "value": 975, "unit": "U/mg"}]}, {"smiles": "CC[C@H](C)[C@@H]1NC(=O)[C@H](Cc2ccc(O)cc2)NC(=O)CCSSCC[C@@H](C(=O)N2CCC[C@H]2C(=O)N[C@@H](CC(C)C)C(=O)NCC(N)=O)NC(=O)[C@H](CC(N)=O)NC(=O)[C@H](CCC(N)=O)NC1=O", "values": [{"measurement": "Activity", "setting": "[1]", "value": 22, "unit": "U/mg"}, {"measurement": "pA2", "setting": "[4]", "value": 7.57}]}, {"smiles": "CC[C@H](C)[C@@H]1NC(=O)[C@H](Cc2ccc(O)cc2)NC(=O)[C@@H](N)CCSSCC[C@@H](C(=O)N2CCC[C@H]2C(=O)N[C@@H](CC(C)C)C(=O)NCC(N)=O)NC(=O)[C@H](CC(N)=O)NC(=O)[C@H](CCC(N)=O)NC1=O", "values": [{"measurement": "Kb", "setting": "[3]", "value": 955, "unit": "nM"}, {"measurement": "pA2", "setting": "[4]", "value": 6.48}]}]}
